Results reported in article PMC7458062 (ACS Infectious Diseases, 2020).

Columns and labels:
[1] = test system: P. aeruginosa 18SH strain, blaPDC; type: cell-based; settings: Pseudomonas aeruginosa, read-out: MIC of CAZ, P. aer. 18SH blaPDC
How it was run: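 CLSI broth microdilution in Mueller-Hinton broth, with inoculum at 6 × 10^4 cfu/mL final. Ceftazidime was tested from 128 to 0.06 μg/mL, with test compound held constant at 4 μg/mL. Plates were incubated overnight at 37 °C and MICs were recorded the next day.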

E. coli DH10B blaCTX-M-9 = type: cell-based; settings: Escherichia coli, read-out: MIC of FEP, E. coli, DH10B blaCTX-M-9

MIC [1] [µg/mL] | Structure (SMILES) | MIC (E. coli DH10B blaCTX-M-9) [µg/mL]
64 | CC(C)(O/N=C(\C(=O)N[C@@H]1C(=O)N2C(C(=O)[O-])=C(C[n+]3ccccc3)CS[C@H]12)c1csc(N)n1)C(=O)O [CAZ, ceftazidime] | –
– | CO/N=C(\C(=O)N[C@@H]1C(=O)N2C(C(=O)[O-])=C(C[N+]3(C)CCCC3)CS[C@H]12)c1csc(N)n1 [FEP, cefepime] | 8
